In ChEMBL document CHEMBL5390213 (ACS Med Chem Lett, 2023):
Active and inactive are the calls of the source. The rule behind the calls is not given here.

Legend:
CHP-134 [1] = assay: Growth inhibition of MYCN-amplified human CHP-134 cells assessed as reduction in cell viability measured after 3 days by Celltiter-glo assay; format: functional; settings: CHP-134, 72 h, time 3 day
Procedure, shortened: (§1)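 MYCN-amplified Kelly and CHP-134 neuroblastoma cells were exposed to a nine-point serial dilution for 3 days. Viability was read by CellTiter-Glo and normalized to DMSO-treated cells, and GI50 was calculated. Values are reported with standard error of the mean. The highest dose tested was 5.00 or 2.50 μM.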

[2] = Growth inhibition of MYCN-amplified human Kelly cells assessed as reduction in cell viability measured after 3 days by Celltiter-glo assay; format: functional; settings: 72 h, time 3 day; procedure, shortened: as §1
Tubulin (Homo sapiens) [3] = biological target: T1, Tubulin (Homo sapiens) (UniProt P68371+Q9H4B7+P0DPH7+P68366+Q13509+Q71U36+P04350+Q3ZCM7+P07437+P68363+Q9BQE3+Q6PEY2+Q13885+Q9BVA1+Q9BUF5); assay: Inhibition of tubulin polymerization (unknown origin) assessed as destabilization of microtubule formation at 5 uM incubated for 45 mins by plate reader analysis; format: protein-complex assay
Kelly [4] = assay: Induction of cell cycle arrest in human Kelly cells assessed as increase in cyclin B1 expression at 100 nM measured after 24 hrs by Western blot analysis; format: functional, cell-based
Procedure, shortened: (§2)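 Lysates immunoblotted for mitotic markers cyclin B1 and histone H3 phosphorylated at Ser10. GAPDH used as loading control. Levels compared against DMSO vehicle.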

CHP-134 [5] = assay: Induction of cell cycle arrest in human CHP-134 cells assessed as increase in cyclin B1 expression level at 100 nM measured after 24 hrs by Western blot analysis; format: functional, cell-based; procedure, shortened: as §2
[6] = Microsomal stability in human liver microsomes assessed as half life; format: ADME, Microsome
Tubulin (Homo sapiens) [7] = biological target: T1, Tubulin (Homo sapiens); assay: Disruption of microtubule network in human Kelly cells at 100 nM incubated for 24 hrs by DAPI staining based immunofluorescence analysis; format: cell-based
Procedure, shortened: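 Immunostained for α-tubulin (Alexa-488) with DAPI nuclear counterstain. Microtubule network integrity and tubulin compaction around nuclei assessed from representative images.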

CHP-134 [8] = assay: Induction of cell cycle arrest in human CHP-134 cells at 100 nM measured after 24 hrs by PI/RNAse staining based flow cytometric analysis; format: functional
Procedure, shortened: (§3)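 Cell cycle phase distribution, including G2/M fraction, quantified. n = 3 biological replicates, standard error. Unpaired two-tailed t test.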

Kelly [9] = assay: Induction of cell cycle arrest in human Kelly cells assessed as accumulation of cells in G2/M phase at 100 nM measured after 24 hrs by PI/RNAse staining based flow cytometric analysis; format: functional; procedure, shortened: as §3
Kelly [10] = assay: Induction of cell cycle arrest in human Kelly cells assessed as increase in phospho-histone H3 expression at 100 nM measured after 24 hrs by Western blot analysis; format: functional, cell-based; procedure, shortened: as §2
CHP-134 [11] = assay: Induction of cell cycle arrest in human CHP-134 cells assessed as increase in phospho-histone H3 expression at 100 nM measured after 24 hrs by Western blot analysis; format: functional, cell-based; procedure, shortened: as §2
SK-N-BE(2)-C = assay: Antiproliferative activity against MYCN-amplified human SK-N-BE(2)-C cells assessed as reduction in cell viability measured after 3 days by Cell titer-glo assay; format: functional, cell-based; settings: time 3.0 day
Kelly [12] = assay: Induction of cell cycle arrest in human Kelly cells assessed as increase in cyclin B1 expression at 500 nM measured after 24 hrs by Western blot analysis; format: functional, cell-based
Procedure, shortened: (§4)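 Protein lysates were immunoblotted for the mitotic markers cyclin B1 and histone H3 phosphorylated at Ser10, with GAPDH as the loading control.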

CHP-134 [13] = assay: Induction of cell cycle arrest in human CHP-134 cells assessed as increase in phospho-histone H3 expression at 500 nM measured after 24 hrs by Western blot analysis; format: functional, cell-based; procedure, shortened: as §4
Tubulin (Homo sapiens) [14] = biological target: T1, Tubulin (Homo sapiens); assay: Disruption of microtubule network in human Kelly cells at 500 nM incubated for 24 hrs by DAPI staining based immunofluorescence analysis; format: cell-based
Procedure, shortened: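 Cells were then immunostained for α-tubulin (Alexa-488), with nuclei counterstained by DAPI. The microtubule network was examined in representative images.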

Kelly [15] = assay: Induction of cell cycle arrest in human Kelly cells assessed as increase in phospho-histone H3 expression at 500 nM measured after 24 hrs by Western blot analysis; format: functional, cell-based; procedure, shortened: as §4
CHP-134 [16] = assay: Induction of cell cycle arrest in human CHP-134 cells assessed as increase in cyclin B1 expression level at 500 nM measured after 24 hrs by Western blot analysis; format: functional, cell-based; procedure, shortened: as §4
Kelly [17] = assay: Effect on cell cycle distribution in human Kelly cells at 500 nM measured after 24 hrs by PI/RNAse staining based flow cytometric analysis; format: functional
Procedure, shortened: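 Kelly cells were treated with 500 nM compound or DMSO for 24 h. Cell cycle phase distribution was then profiled and quantified, with n = 3 biological replicates and standard error shown.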

SMILES	GI50 (CHP-134 [1]) [nM]	GI50 [2] [nM]	further results
COc1cc(-c2cccn3cc(-c4ccc(F)cc4)nc23)cc(OC)c1OC	1610	3000	–
COc1cc(-c2cc(C)cn3cc(-c4ccc(C)cc4)nc23)cc(OC)c1OC	381	717	–
COc1cc(-c2cccn3cc(-c4ccc(C)cc4)nc23)cc(OC)c1OC	152	217	inhibition (Tubulin (Homo sapiens) [3]): Active
COc1cc(-c2nccn3cc(-c4ccc(C)cc4)nc23)cc(OC)c1OC	7	12	Activity (Kelly [4]): Active; Activity (CHP-134 [5]): Active; half-life [6]: 26 min; Activity (Tubulin (Homo sapiens) [7]): Active; inhibition (Tubulin (Homo sapiens) [3]): Active; Activity (CHP-134 [8]): Active; Activity (Kelly [9]): Active; Activity (Kelly [10]): Active; Activity (CHP-134 [11]): Active; Activity (SK-N-BE(2)-C): Active
COc1cc2c(c(OC)c1OC)-c1ccc(OC)c(=O)cc1[C@@H](NC(C)=O)CC2 [COLCHICINE]	8	9	Activity (Kelly [4]): Active; Activity (CHP-134 [5]): Active; half-life [6]: > 60 min; Activity (Kelly [10]): Active; Activity (CHP-134 [11]): Active
COc1cc(-c2cccc3nc(-c4ccc(C)cc4)cn23)cc(OC)c1OC	3320	4920	–
COc1c(F)cc(-c2nccn3cc(-c4ccc(C)cc4)nc23)cc1F	175	402	Activity (Kelly [12]): inactive; Activity (CHP-134 [13]): inactive; half-life [6]: 36.1 min; inhibition (Tubulin (Homo sapiens) [3]): Active; Activity (Tubulin (Homo sapiens) [14]): inactive; Activity (SK-N-BE(2)-C): Active; Activity (Kelly [15]): inactive; Activity (CHP-134 [16]): inactive; Activity (Kelly [17]): inactive
COc1cc(-c2cccn3cc(-c4ccc(C(F)(F)F)cc4)nc23)cc(OC)c1OC	2090	> 5000	–
COc1c(Cl)cc(-c2nccn3cc(-c4ccc(C)cc4)nc23)cc1Cl	79	165	inhibition (Tubulin (Homo sapiens) [3]): Active; Activity (SK-N-BE(2)-C): Active
Cc1ccc(-c2cn3ccnc(-c4cc(F)cc(F)c4)c3n2)cc1	474	438	–
COc1ccc(-c2cn3cccc(-c4cc(OC)c(OC)c(OC)c4)c3n2)cc1	511	1370	–
Cc1ccc(-c2cn3ccnc(-c4cc(Cl)c(F)c(Cl)c4)c3n2)cc1	> 2500	> 2500	–
COc1c(Br)cc(-c2nccn3cc(-c4ccc(C)cc4)nc23)cc1Br	469	504	–
COc1cc(-c2cccn3cc(-c4ccc(Cl)cc4)nc23)cc(OC)c1OC	1620	3420	–
